ChEMBL document CHEMBL2086318, “Synthesis and in vitro antimycobacterial activity of 2-methoxybenzanilides and their thioxo analogues” (Eur J Med Chem, 2012)
Converted amounts (≈) assume the structure as drawn.

Key:
Mycobacterium kansasii [1] = assay: Antimycobacterial activity against Mycobacterium kansasii My 235/80 after 7 days by micromethod; assay type: functional; conditions: My 235/80, 168 h
HepG2 = assay: Cytotoxicity against human HepG2 cells after 24 hrs by CellTiter assay; assay type: cell-based; conditions: HepG2, 24 h
Method in brief: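 Hep G2 cells (passage 12), 10,000 per well in MEM with 1% glutamine, 10% FBS and 1% nonessential amino acids, preincubated 24 h at 37 °C, 5% CO2. Compounds dissolved in DMSO, tested at eight concentrations in quadruplicate for 24 h at 37 °C. MTS-type reagent added for 1.5 h, absorbance read at 490 nm. IC50 = concentration reducing viability to 50% of control.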

[2] = target: T1, Isocitrate lyase (Mycobacterium tuberculosis) (UniProt P9WKK7); assay: Inhibition of Mycobacterium tuberculosis H37Rv isocitrate lyase expressed in Escherichia coli BL21(DE3) using (+)-potassium Ds-threo-isocitrate as substrate assessed as glyoxylate phenyl hydrazone formation at 100 umol/L by spectrophotometry
T1 sequence (whole entry): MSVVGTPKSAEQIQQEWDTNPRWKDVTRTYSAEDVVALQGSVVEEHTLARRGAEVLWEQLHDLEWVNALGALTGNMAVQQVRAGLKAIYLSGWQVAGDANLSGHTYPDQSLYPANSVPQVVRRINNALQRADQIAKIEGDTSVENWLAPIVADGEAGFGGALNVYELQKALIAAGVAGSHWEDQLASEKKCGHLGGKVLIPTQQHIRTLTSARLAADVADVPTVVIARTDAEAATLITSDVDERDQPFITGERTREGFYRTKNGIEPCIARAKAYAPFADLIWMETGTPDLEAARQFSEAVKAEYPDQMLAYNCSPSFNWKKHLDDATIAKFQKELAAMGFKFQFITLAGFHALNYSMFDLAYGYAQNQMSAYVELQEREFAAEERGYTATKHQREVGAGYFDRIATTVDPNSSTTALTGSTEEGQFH

[3] = test system: Mycobacterium tuberculosis; assay: Antimycobacterial activity against Mycobacterium tuberculosis My 331/88 after 14 days by micromethod; assay type: functional; conditions: My 331/88, 336 h
Method in brief: (§1)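 MIC by micromethod at 37 °C, read after 14 and 21 days. Inocula were M. tuberculosis My 331/88 at 10^-3 dilution and M. avium My 330/88 at 10^-5 dilution. Compounds added in DMSO across 1000, 500, 250, 125, 62.5, 32, 16, 8, 4, 2, 1 and 0.5; isoniazid standard in sterile water. MIC taken as the lowest concentration inhibiting growth.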

Mycobacterium avium [4] = assay: Antimycobacterial activity against Mycobacterium avium My 330/88 after 14 days by micromethod; assay type: functional; conditions: My 330/88, 336 h
Mycobacterium avium [5] = assay: Antimycobacterial activity against Mycobacterium avium My 330/88 after 21 days by micromethod; assay type: functional; conditions: My 330/88, 504 h
Mycobacterium kansasii [6] = assay: Antimycobacterial activity against Mycobacterium kansasii My 6509/96 clinical isolate after 21 days by micromethod; assay type: functional; conditions: My 6509/96, 504 h
Mycobacterium kansasii [7] = assay: Antimycobacterial activity against Mycobacterium kansasii My 235/80 after 14 days by micromethod; assay type: functional; conditions: My 235/80, 336 h
Mycobacterium kansasii [8] = assay: Antimycobacterial activity against Mycobacterium kansasii My 6509/96 clinical isolate after 7 days by micromethod; assay type: functional; conditions: My 6509/96, 168 h
[9] = Selectivity ratio of IC50 for human HepG2 cells to MIC for Mycobacterium tuberculosis My 331/88 after 14 days; assay type: functional
Method in brief: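 HepG2 cells (passage 12) at 10,000 cells/well in MEM with 10% FBS, 1% glutamine and 1% nonessential amino acids, pre-incubated 24 h at 37 °C, 5% CO2. Compounds in DMSO at eight concentrations in quadruplicate for 24 h. MTS-type reagent added for 1.5 h, absorbance at 490 nm. IC50 from curve fit. SI = IC50 / 14-day MIC against M. tuberculosis 331/88.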

[10] = test system: Mycobacterium tuberculosis; assay: Antimycobacterial activity against Mycobacterium tuberculosis My 331/88 after 21 days by micromethod; assay type: functional; conditions: My 331/88, 504 h; method in brief: as §1
Mycobacterium kansasii [11] = assay: Antimycobacterial activity against Mycobacterium kansasii My 6509/96 clinical isolate after 14 days by micromethod; assay type: functional; conditions: My 6509/96, 336 h
Mycobacterium kansasii [12] = assay: Antimycobacterial activity against Mycobacterium kansasii My 235/80 after 21 days by micromethod; assay type: functional; conditions: My 235/80, 504 h

Row | SMILES | MIC (Mycobacterium kansasii [1]) [µM] | IC50 (HepG2) [µM] | inhibition [2] [%] | MIC [3] [µM] | MIC (Mycobacterium avium [4]) [µM] | MIC (Mycobacterium avium [5]) [µM] | MIC (Mycobacterium kansasii [6]) [µM] | MIC (Mycobacterium kansasii [7]) [µM] | MIC (Mycobacterium kansasii [8]) [µM] | Selectivity ratio [9] | MIC [10] [µM] | MIC (Mycobacterium kansasii [11]) [µM] | MIC (Mycobacterium kansasii [12]) [µM]
1 | COc1cc(Cl)ccc1C(=S)Nc1cccc(C(F)(F)F)c1 | 16 (≈ 5.53 µg/mL) | 1.81 | 23 | 4 (≈ 1.38 µg/mL) | 32 (≈ 11.1 µg/mL) | 32 (≈ 11.1 µg/mL) | 32 (≈ 11.1 µg/mL) | 32 (≈ 11.1 µg/mL) | 16 (≈ 5.53 µg/mL) | 0.45 | 8 (≈ 2.77 µg/mL) | 32 (≈ 11.1 µg/mL) | 32 (≈ 11.1 µg/mL)
2 | COc1cc(Cl)ccc1C(=S)Nc1cccc(Cl)c1 | 16 (≈ 5 µg/mL) | 11.7 | 20 | 4 (≈ 1.25 µg/mL) | 16 (≈ 5 µg/mL) | 16 (≈ 5 µg/mL) | 32 (≈ 9.99 µg/mL) | 32 (≈ 9.99 µg/mL) | 16 (≈ 5 µg/mL) | 2.92 | 16 (≈ 5 µg/mL) | 32 (≈ 9.99 µg/mL) | 32 (≈ 9.99 µg/mL)
3 | COc1cc(Cl)ccc1C(=S)Nc1ccc(Br)cc1 | 32 (≈ 11.4 µg/mL) | 3.55 | 27 | 4 (≈ 1.43 µg/mL) | 16 (≈ 5.71 µg/mL) | 62.5 (≈ 22.3 µg/mL) | 62.5 (≈ 22.3 µg/mL) | 62.5 (≈ 22.3 µg/mL) | 16 (≈ 5.71 µg/mL) | 0.89 | 16 (≈ 5.71 µg/mL) | 32 (≈ 11.4 µg/mL) | 62.5 (≈ 22.3 µg/mL)
4 | COc1cc(Cl)ccc1C(=S)Nc1ccc(Cl)cc1 | 32 (≈ 9.99 µg/mL) | 2.93 | 39 | 4 (≈ 1.25 µg/mL) | 32 (≈ 9.99 µg/mL) | 32 (≈ 9.99 µg/mL) | 62.5 (≈ 19.5 µg/mL) | 62.5 (≈ 19.5 µg/mL) | 16 (≈ 5 µg/mL) | 0.73 | 16 (≈ 5 µg/mL) | 32 (≈ 9.99 µg/mL) | 62.5 (≈ 19.5 µg/mL)
5 | COc1cc(Cl)ccc1C(=O)Nc1cccc(Br)c1 | 125 (≈ 42.6 µg/mL) | – | – | 250 (≈ 85.2 µg/mL) | 125 (≈ 42.6 µg/mL) | 125 (≈ 42.6 µg/mL) | 125 (≈ 42.6 µg/mL) | 125 (≈ 42.6 µg/mL) | 125 (≈ 42.6 µg/mL) | – | 250 (≈ 85.2 µg/mL) | 125 (≈ 42.6 µg/mL) | 125 (≈ 42.6 µg/mL)
6 | COc1ccc(Cl)cc1C(=O)Nc1cccc([N+](=O)[O-])c1 | 125 (≈ 38.3 µg/mL) | – | – | 125 (≈ 38.3 µg/mL) | 250 (≈ 76.7 µg/mL) | 250 (≈ 76.7 µg/mL) | 125 (≈ 38.3 µg/mL) | 125 (≈ 38.3 µg/mL) | 125 (≈ 38.3 µg/mL) | – | 125 (≈ 38.3 µg/mL) | 125 (≈ 38.3 µg/mL) | 125 (≈ 38.3 µg/mL)
7 | COc1ccc(Cl)cc1C(=O)Nc1cccc(C(F)(F)F)c1 | 4 (≈ 1.32 µg/mL) | – | – | 4 (≈ 1.32 µg/mL) | 125 (≈ 41.2 µg/mL) | 125 (≈ 41.2 µg/mL) | 16 (≈ 5.28 µg/mL) | 4 (≈ 1.32 µg/mL) | 4 (≈ 1.32 µg/mL) | – | 16 (≈ 5.28 µg/mL) | 4 (≈ 1.32 µg/mL) | 16 (≈ 5.28 µg/mL)
8 | COc1cc(Cl)ccc1C(=S)Nc1ccc([N+](=O)[O-])cc1 | 16 (≈ 5.16 µg/mL) | – | – | 8 (≈ 2.58 µg/mL) | 16 (≈ 5.16 µg/mL) | 16 (≈ 5.16 µg/mL) | 32 (≈ 10.3 µg/mL) | 32 (≈ 10.3 µg/mL) | 16 (≈ 5.16 µg/mL) | – | 32 (≈ 10.3 µg/mL) | 16 (≈ 5.16 µg/mL) | 32 (≈ 10.3 µg/mL)
9 | COc1cc(Cl)ccc1C(=O)Nc1cccc([N+](=O)[O-])c1 | 125 (≈ 38.3 µg/mL) | – | – | 125 (≈ 38.3 µg/mL) | 125 (≈ 38.3 µg/mL) | 125 (≈ 38.3 µg/mL) | 125 (≈ 38.3 µg/mL) | 250 (≈ 76.7 µg/mL) | 125 (≈ 38.3 µg/mL) | – | 125 (≈ 38.3 µg/mL) | 125 (≈ 38.3 µg/mL) | 250 (≈ 76.7 µg/mL)
10 | COc1cc(Cl)ccc1C(=O)Nc1cccc(Cl)c1 | 8 (≈ 2.37 µg/mL) | – | – | 125 (≈ 37 µg/mL) | 8 (≈ 2.37 µg/mL) | 32 (≈ 9.48 µg/mL) | 125 (≈ 37 µg/mL) | 32 (≈ 9.48 µg/mL) | 62.5 (≈ 18.5 µg/mL) | – | 125 (≈ 37 µg/mL) | 62.5 (≈ 18.5 µg/mL) | 32 (≈ 9.48 µg/mL)
11 | COc1ccc(Cl)cc1C(=S)Nc1ccc(C(F)(F)F)cc1 | 8 (≈ 2.77 µg/mL) | – | – | 16 (≈ 5.53 µg/mL) | 16 (≈ 5.53 µg/mL) | 16 (≈ 5.53 µg/mL) | 16 (≈ 5.53 µg/mL) | 16 (≈ 5.53 µg/mL) | 8 (≈ 2.77 µg/mL) | – | 16 (≈ 5.53 µg/mL) | 16 (≈ 5.53 µg/mL) | 32 (≈ 11.1 µg/mL)
12 | COc1cc(Cl)ccc1C(=S)Nc1ccc(Cl)c(Cl)c1 | 16 (≈ 5.55 µg/mL) | 6.5 | 17 | 2 (≈ 0.693 µg/mL) | 32 (≈ 11.1 µg/mL) | 32 (≈ 11.1 µg/mL) | 32 (≈ 11.1 µg/mL) | 32 (≈ 11.1 µg/mL) | 16 (≈ 5.55 µg/mL) | 3.25 | 8 (≈ 2.77 µg/mL) | 32 (≈ 11.1 µg/mL) | 62.5 (≈ 21.7 µg/mL)
13 | COc1cc(Cl)ccc1C(=O)Nc1ccc(Br)cc1 | 4 (≈ 1.36 µg/mL) | – | – | 62.5 (≈ 21.3 µg/mL) | 8 (≈ 2.72 µg/mL) | 32 (≈ 10.9 µg/mL) | 32 (≈ 10.9 µg/mL) | 8 (≈ 2.72 µg/mL) | 4 (≈ 1.36 µg/mL) | – | 125 (≈ 42.6 µg/mL) | 8 (≈ 2.72 µg/mL) | 32 (≈ 10.9 µg/mL)
14 | COc1cc(Cl)ccc1C(=S)Nc1cccc([N+](=O)[O-])c1 | 32 (≈ 10.3 µg/mL) | – | – | 8 (≈ 2.58 µg/mL) | 16 (≈ 5.16 µg/mL) | 16 (≈ 5.16 µg/mL) | 32 (≈ 10.3 µg/mL) | 32 (≈ 10.3 µg/mL) | 8 (≈ 2.58 µg/mL) | – | 16 (≈ 5.16 µg/mL) | 16 (≈ 5.16 µg/mL) | 62.5 (≈ 20.2 µg/mL)
15 | COc1cc(Cl)ccc1C(=O)Nc1ccc(Cl)cc1 | 8 (≈ 2.37 µg/mL) | – | – | 125 (≈ 37 µg/mL) | 8 (≈ 2.37 µg/mL) | 32 (≈ 9.48 µg/mL) | 62.5 (≈ 18.5 µg/mL) | 16 (≈ 4.74 µg/mL) | 8 (≈ 2.37 µg/mL) | – | 125 (≈ 37 µg/mL) | 16 (≈ 4.74 µg/mL) | 62.5 (≈ 18.5 µg/mL)
